Laboratory results reported in ChEMBL document CHEMBL1122323 (J Med Chem, 1983).
The source made the active and inactive calls. No cut-off for these calls is given here.

Assays:
Rattus norvegicus [1] = species on record: Rattus norvegicus; test: Inhibition of conditioned avoidance response (CAR) in fasted male Sprague-Dawley rats.; type: functional
In short: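 Rats trained to climb or hurdle a barrier in a shuttle box within 30 s. Training was 11 trials at 3-min intervals on day 1, then one foot-shock reinforcement and two trials daily for 9 days. On day 10, groups of 5-10 rats were given drug or vehicle by oral gavage and tested.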

[2] = biological target: T1, Adrenergic receptor alpha-1 (Rattus norvegicus, UniProt P15823+P23944+P43140); test: Inhibition of [3H]WB-4101 binding to alpha-1-adrenergic receptor from rat cerebral cortex membranes; type: cell membranes, Membrane
T1 sequence (P15823 whole entry): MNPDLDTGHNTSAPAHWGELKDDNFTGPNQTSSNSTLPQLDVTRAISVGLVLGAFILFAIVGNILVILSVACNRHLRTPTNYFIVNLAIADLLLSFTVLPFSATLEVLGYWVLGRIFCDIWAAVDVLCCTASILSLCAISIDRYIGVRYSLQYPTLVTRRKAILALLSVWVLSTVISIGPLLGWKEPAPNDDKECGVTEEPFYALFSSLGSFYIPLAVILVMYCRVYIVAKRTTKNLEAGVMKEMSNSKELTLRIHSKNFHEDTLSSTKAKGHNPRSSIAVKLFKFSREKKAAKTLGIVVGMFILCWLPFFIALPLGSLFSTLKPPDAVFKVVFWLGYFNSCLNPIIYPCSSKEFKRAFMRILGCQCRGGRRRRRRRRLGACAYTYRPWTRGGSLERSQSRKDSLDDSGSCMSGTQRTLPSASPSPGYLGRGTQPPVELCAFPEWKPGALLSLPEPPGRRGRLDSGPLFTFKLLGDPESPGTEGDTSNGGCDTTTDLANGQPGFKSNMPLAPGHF
T1 sequence (P23944 whole entry): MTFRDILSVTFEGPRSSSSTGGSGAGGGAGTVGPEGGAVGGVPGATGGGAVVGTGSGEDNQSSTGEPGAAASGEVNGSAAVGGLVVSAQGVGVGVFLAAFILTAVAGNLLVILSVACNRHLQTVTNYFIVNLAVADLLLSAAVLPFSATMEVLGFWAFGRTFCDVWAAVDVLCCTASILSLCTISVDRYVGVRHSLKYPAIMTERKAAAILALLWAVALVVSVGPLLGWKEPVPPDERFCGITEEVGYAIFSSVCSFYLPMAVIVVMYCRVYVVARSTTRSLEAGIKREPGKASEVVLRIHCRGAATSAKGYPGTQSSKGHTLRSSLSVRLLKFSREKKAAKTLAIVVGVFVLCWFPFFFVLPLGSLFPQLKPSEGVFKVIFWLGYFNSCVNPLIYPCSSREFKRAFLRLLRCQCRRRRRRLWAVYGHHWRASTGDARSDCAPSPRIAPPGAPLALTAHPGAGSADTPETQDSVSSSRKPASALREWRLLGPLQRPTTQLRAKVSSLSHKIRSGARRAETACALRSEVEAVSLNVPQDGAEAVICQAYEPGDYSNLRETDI
T1 sequence (P43140 whole entry): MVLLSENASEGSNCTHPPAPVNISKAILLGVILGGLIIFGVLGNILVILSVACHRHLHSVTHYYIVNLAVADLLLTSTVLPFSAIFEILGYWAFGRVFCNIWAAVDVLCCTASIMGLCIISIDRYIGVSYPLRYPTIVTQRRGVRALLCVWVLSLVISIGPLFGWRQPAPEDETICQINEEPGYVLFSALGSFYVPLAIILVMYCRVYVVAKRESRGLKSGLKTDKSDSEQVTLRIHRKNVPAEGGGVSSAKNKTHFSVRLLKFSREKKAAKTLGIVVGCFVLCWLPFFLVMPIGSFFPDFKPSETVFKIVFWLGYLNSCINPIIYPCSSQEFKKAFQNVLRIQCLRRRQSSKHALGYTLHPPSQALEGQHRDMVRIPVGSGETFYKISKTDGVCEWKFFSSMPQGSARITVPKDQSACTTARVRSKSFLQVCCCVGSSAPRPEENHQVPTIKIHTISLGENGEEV

Rattus norvegicus [3] = species on record: Rattus norvegicus; test: Inhibition of apomorphine induced stereotypy in nonfasted male Sprague-Dawley rats; inactive; type: functional, organism-based
Rattus norvegicus [4] = species on record: Rattus norvegicus; test: Induction of catalepsy in nonfasted, male Sprague-Dawley rats (dose that produced catalepsy in 50% of the animals); value may range from 27.5 to 74.3; type: functional
Rattus norvegicus [5] = species on record: Rattus norvegicus; test: Inhibition of apomorphine induced stereotypy in nonfasted male Sprague-Dawley rats; type: functional
In short: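 Groups of 10 nonfasted male Sprague–Dawley rats got test drug by oral gavage. At the previously determined time of peak effect they were challenged with apomorphine 0.5 mg/kg sc and watched for 30 min in individual cages for sniffing, licking, rearing and biting. Inhibition meant all of these were blocked for the full 30 min. ED50 was taken by Berkson's method.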

Rattus norvegicus [6] = species on record: Rattus norvegicus; test: Induction of catalepsy in nonfasted, male Sprague-Dawley rats (dose that produced catalepsy in 50% of the animals); value may range from 77.0 to 151.3; type: functional
Rattus norvegicus [7] = species on record: Rattus norvegicus; test: Induction of catalepsy in nonfasted, male Sprague-Dawley rats (dose that produced catalepsy in 50% of the animals); value may range from 58.7 to 141.5; type: functional
Rattus norvegicus [8] = species on record: Rattus norvegicus; test: Induction of catalepsy in nonfasted, male Sprague-Dawley rats (dose that produced catalepsy in 50% of the animals); value may range from 69.6 to 172.9; type: functional

Row | Compound | ED50 (Rattus norvegicus [1]) | IC50 [2] | also measured
1 | COc1ccccc1N1CCN(CCN2C(=O)CC3(CCCC3)CC2=O)CC1 [BMY-7378] | 52.1 mg/kg |  | 
2 | O=C1CC2(CCCC2)CC(=O)N1CCCN1CCN(c2cccc(Cl)c2)CC1 | 28.2 mg/kg | 150 nM | 
3 | Cc1ccnc(N2CCN(CCCCN3C(=O)CC4(CCCC4)CC3=O)CC2)n1 | 52.4 mg/kg | > 1000 nM | 
4 | CC12CC1(C)C(=O)N(CCCCN1CCN(c3ncccn3)CC1)C2=O (centres undefined) | 91.6 mg/kg | 680 nM | 
5 | CC1(C)CC(=O)N(CCCCN2CCN(c3ncccn3)CC2)C(=O)C1 [GEPIRONE] | 52.5 mg/kg |  | NA (Rattus norvegicus [3]): inactive
6 | O=C1CC2(CCCCCC2)C(=O)N1CCCCN1CCN(c2ncccn2)CC1 | 51.5 mg/kg | > 1000 nM | 
7 | COc1ccccc1N1CCN(CCCCN2C(=O)CC3(CCCC3)CC2=O)CC1 | 20.5 mg/kg | 13 nM | 
8 | COc1ccccc1N1CCN(CCN2C(=O)CC(C)(C)CC2=O)CC1 | 91.2 mg/kg | 895 nM | 
9 | CSc1ccc2c(c1)N(CCC1CCCCN1C)c1ccccc1S2 (centres undefined) [THIORIDAZINE] | 126 mg/kg |  | ED50 (Rattus norvegicus [4]): 45.2 mg/kg
10 | O=C1CC2(CCCC2)CC(=O)N1CCCCN1CCN(c2cccc(Cl)c2)CC1 | 27.6 mg/kg | 23 nM | 
11 | N#Cc1cccnc1N1CCN(CCCN2C(=O)CC3(CCCC3)CC2=O)CC1 | > 100 mg/kg |  | 
12 | Cc1ccccc1N1CCN(CCCCN2C(=O)CC3(CCCC3)CC2=O)CC1 | ~100 mg/kg | 44 nM | 
13 | O=C1CC2(CCCC2)CC(=O)N1CCCN1CCN(c2ncccn2)CC1 | > 100 mg/kg |  | 
14 | O=C1CC2(CCCC2)CC(=O)N1CCN1CCN(c2cccc(Cl)c2)CC1 | > 100 mg/kg |  | 
15 | COc1ccccc1N1CCN(CCN2C(=O)CC3(CCCCCCC3)C2=O)CC1 | 69.9 mg/kg | > 1000 nM | 
16 | COc1ccccc1N1CCN(CCN2C(=O)C(C)CC(C)C2=O)CC1 (centres undefined) | > 100 mg/kg |  | 
17 | O=C1CC2(CCCC2)CC(=O)N1CCCCCN1CCN(c2ncccn2)CC1 | > 100 mg/kg |  | 
18 | O=C1C2C3C=CC(CC3)C2C(=O)N1CCCCN1CCN(c2ncccn2)CC1 (centres undefined) | > 100 mg/kg |  | 

Row | Compound | ED50 (Rattus norvegicus [1]) | IC50 [2] | also measured
19 | N#Cc1cccnc1N1CCN(CCN2C(=O)CC3(CCCC3)CC2=O)CC1 | > 100 mg/kg |  | 
20 | O=C(CCCN1CCC(O)(c2ccc(Cl)cc2)CC1)c1ccc(F)cc1 [HALOPERIDOL] | 2.8 mg/kg |  | 
21 | COc1cccnc1N1CCN(CCCCN2C(=O)CC3(CCCC3)CC2=O)CC1 | 55.2 mg/kg | 65 nM | 
22 | O=C1CC2(CCCC2)CC(=O)N1CCCCN1CCN(c2ncccn2)CC1 [BUSPIRONE] |  |  | ED50 (Rattus norvegicus [5]): 28 mg/kg
23 | O=C1CC2(CCCC2)CC(=O)N1CCCCN1CCN(c2ccccc2)CC1 | 30.7 mg/kg |  | ED50 (Rattus norvegicus [6]): 108 mg/kg
24 | CN1CCN(C2=Nc3cc(Cl)ccc3Nc3ccccc32)CC1 [CLOZAPINE] | 24.1 mg/kg |  | 
25 | O=C1CC2(CCCC2)CC(=O)N1CCCCN1CCN(c2ccccn2)CC1 | 34 mg/kg | 275 nM | 
26 | O=C1CC2(CCCCC2)C(=O)N1CCCCN1CCN(c2ncccn2)CC1 | 58.4 mg/kg | > 1000 nM | 
27 | COc1ccccc1N1CCN(CCN2C(=O)CCC(C)(C)C2=O)CC1 | 55.3 mg/kg | 480 nM | 
28 | O=C1CC2(CCCC2)CC(=O)N1CCCCN1CCN(c2ccccc2F)CC1 | 37.1 mg/kg |  | ED50 (Rattus norvegicus [7]): 91.1 mg/kg
29 | COc1ccccc1N1CCN(CCN2C(=O)CC3(CCCCC3)C2=O)CC1 | 50 mg/kg | 240 nM | 
30 | O=C1CC2(CCCC2)CC(=O)N1CCCCN1CCN(c2ccccc2[N+](=O)[O-])CC1 | 48.8 mg/kg | 110 nM | 
31 | O=C1CC2(CCCC2)CC(=O)N1CCN1CCN(c2ccccc2)CC1 | > 100 mg/kg |  | 
32 | O=C1CCC2(CCCC2)CC(=O)N1CCCCN1CCN(c2ncccn2)CC1 | > 50 mg/kg | 820 nM | 
33 | O=C1CC2(CCCC2)CC(=O)N1CCCCN1CCN(c2ccccc2Cl)CC1 | 77.8 mg/kg |  | ED50 (Rattus norvegicus [8]): 109 mg/kg
34 | N#Cc1cccnc1N1CCN(CCCCN2C(=O)CC3(CCCC3)CC2=O)CC1 | 45 mg/kg | 360 nM | ED50 (Rattus norvegicus [5]): 36.6 mg/kg
35 | COc1ccccc1N1CCN(CCCN2C(=O)CC3(CCCC3)CC2=O)CC1 | 24.1 mg/kg | 19 nM | 
